Here are results for ten compounds from ChEMBL document CHEMBL2203153, “Synthesis of novel azo-resveratrol, azo-oxyresveratrol and their derivatives as potent tyrosinase inhibitors” (Bioorg Med Chem Lett, 2012).

Molecules are shown by their SMILES.

The target of test [1] is T1, Tyrosinase (Agaricus bisporus) (UniProt O42713).
T1 sequence (whole entry): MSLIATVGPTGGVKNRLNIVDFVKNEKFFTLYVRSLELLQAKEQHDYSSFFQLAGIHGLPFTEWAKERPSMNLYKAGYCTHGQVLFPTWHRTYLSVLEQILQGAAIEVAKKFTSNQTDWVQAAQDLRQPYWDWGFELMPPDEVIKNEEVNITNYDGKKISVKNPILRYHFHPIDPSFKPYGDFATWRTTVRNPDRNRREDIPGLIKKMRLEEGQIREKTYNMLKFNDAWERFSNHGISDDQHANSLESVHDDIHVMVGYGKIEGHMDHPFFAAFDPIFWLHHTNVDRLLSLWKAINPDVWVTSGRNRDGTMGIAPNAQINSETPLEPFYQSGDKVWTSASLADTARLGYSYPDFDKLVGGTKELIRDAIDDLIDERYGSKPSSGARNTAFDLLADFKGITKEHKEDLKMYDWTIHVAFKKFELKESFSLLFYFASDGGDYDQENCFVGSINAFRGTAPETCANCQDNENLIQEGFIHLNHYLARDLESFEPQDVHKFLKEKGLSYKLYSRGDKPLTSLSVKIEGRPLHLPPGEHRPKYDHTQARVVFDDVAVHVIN
Put plainly: Inhibition of mushroom tyrosinase using L-tyrosine as substrate at 50 uM after 30 mins by spectrophotometric analysis. In a few lines: (§1)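 Mushroom tyrosinase (1000 units) was added to a mixture of 1 mM L-tyrosine and 50 mM phosphate buffer, pH 6.5, with test compound at the stated concentration. After 30 min at 25 °C, dopachrome formation was measured spectrophotometrically at OD492 and expressed as percent inhibition. Values are means ± S.E. of three experiments.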

The target of test [2] is T1, Tyrosinase (Agaricus bisporus). Put plainly: (§2) Inhibition of mushroom tyrosinase using L-tyrosine as substrate after 30 mins by spectrophotometric analysis. The procedure, abridged:
(§3)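 Mushroom tyrosinase (1000 units) was added to assay mixture containing 1 mM L-tyrosine in 50 mM phosphate buffer, pH 6.5. Incubation ran 30 min at 25 °C, and dopachrome was read at 492 nm. Dose-dependent inhibition was run in triplicate at three doses. IC50 was taken from the inhibitor concentration versus product formation curve.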

The target in test [3] is T2, Tyrosinase (Agaricus bisporus, UniProt O42713).
T2 sequence (O42713 whole entry): T1 sequence (whole entry)
The test is described as §2. In a few lines: as §3

Test [4] has as its target T1, Tyrosinase (Agaricus bisporus). Put plainly: Inhibition of mushroom tyrosinase using L-tyrosine as substrate at 30 uM after 30 mins by spectrophotometric analysis. In a few lines: as §1
Test [5] shares this target. Kind of test: Inhibition of mushroom tyrosinase using L-tyrosine as substrate at 15 uM after 30 mins by spectrophotometric analysis. In a few lines: as §1
The target is the same in test [6]. Put plainly: Inhibition of mushroom tyrosinase using L-tyrosine as substrate at 10 uM after 30 mins by spectrophotometric analysis. The procedure, abridged:
(§4)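 Mushroom tyrosinase (20 µL of 1000 units aqueous solution) in a 200 µL mixture with 1 mM L-tyrosine in 50 mM phosphate buffer, pH 6.5. Incubated 30 min at 25 °C; dopachrome read at 492 nm. Percent inhibition was measured at three doses per compound, in triplicate, to build dose–response curves.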

Test [7] has the same target. Kind of test: Inhibition of mushroom tyrosinase using L-tyrosine as substrate at 1 uM after 30 mins by spectrophotometric analysis. The procedure, abridged:
as §4

The target is the same in test [8]. Put plainly: Inhibition of mushroom tyrosinase using L-tyrosine as substrate at 0.5 uM after 30 mins by spectrophotometric analysis. The procedure, abridged:
as §4

Test [9] shares this target. Put plainly: Inhibition of mushroom tyrosinase using L-tyrosine as substrate at 5 uM after 30 mins by spectrophotometric analysis. In a few lines:
as §1

Test [10] has the same target. Kind of test: Inhibition of mushroom tyrosinase using L-tyrosine as substrate at 20 uM after 30 mins by spectrophotometric analysis. In a few lines:
as §1

Test [11] shares this target. Put plainly: Inhibition of mushroom tyrosinase using L-tyrosine as substrate at 80 uM after 30 mins by spectrophotometric analysis. The procedure, abridged: as §1

The compound `COc1ccc(/N=N/c2cc(OC)ccc2OC)c(O)c1` showed an inhibition in test [1] of 6.38%.

On to `Oc1ccc(/N=N/c2cc(O)cc(O)c2)cc1`, for which the inhibition result in [2] was “Dose-dependent effect”; in test [4], 44.3%; in test [5] it was 7.6%; in test [1], 72.8%. The compound further gave an IC50 in test [3] of 36.3 µM.

The compound `COc1cc(/N=N/c2ccc(O)cc2O)cc(OC)c1` returned an inhibition in test [1] of 48.5%.

In test [1], `Oc1cc(O)cc(/N=N/c2ccc(O)cc2O)c1` showed an inhibition of 41.5%.

In turn, `COc1ccc(OC)c(/N=N/c2ccc(O)cc2O)c1` gave an inhibition in test [1] of 27.8%.

The compound `COc1ccc(OC)c(/N=N/c2ccc(O)c(OC)c2)c1` came in with an inhibition in test [1] of 0.44%.

In turn, `COc1cc(/N=N/c2ccc(O)c(OC)c2)cc(OC)c1` displayed an inhibition in [1] of 1.03%.

Consider `Oc1ccc(/C=C/c2cc(O)cc(O)c2)cc1` [RESVERATROL], for which the inhibition entry was “Dose-dependent effect” in test [2]; 38% in test [6]; 16.3% in [7]; 13.7% in test [8]; 47.8% in test [4]; 27.1% in [9]. The compound further showed an inhibition in test [10] of 47.3%. This compound displayed an IC50 in [3] of 26.6 µM.

`COc1cc(/N=N/c2ccc(O)cc2OC)cc(OC)c1` yielded an inhibition in test [1] of 8.9%.

As for `COc1cc(/N=N/c2ccc(O)cc2)cc(OC)c1`, the inhibition entry in test [2] is “Dose-dependent effect”; in [11], 61.4%; in test [9] it was 8.4%; in test [10], 46%; in test [1] it was 56.2%. For the same compound, the IC50 in test [3] came out at 50.2 µM.
